Test results reported in paper PMC5628144 (Phytotherapy research : PTR, 2017).
Values joined by “and” are separate entries in the source; they are usually repeats but may differ in a detail not shown here. Equal entries are not always repeated.

How the values were obtained:
c-Met kinase = c-Met kinase (Homo sapiens, UniProt P08581); assay: Cell-free Z'-LYTE kinase assay, c-Met phosphorylation inhibition; type: biochemical; conditions: for % c-Met Inhibition using Cell-Free assay (5 µM dose): single 5 µM dose; for IC50: read-out: c-Met phosphorylation inhibitory IC50, various doses
Procedure, shortened: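 Purified c-Met kinase domain, pre-phosphorylated in vitro, in a Z'-LYTE Tyr6 peptide kit. Reactions held kinase buffer, 200 µM ATP, 4 µM Tyr6 peptide, 2500 ng mL⁻¹ c-Met and test compound, run 1 h at rt. Protease development solution then added for 1 h. Read-out was the 445/520 nm fluorescence ratio. Screen at 5 µM, then various doses, N=3/dose. IC50 from non-linear regression.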

[1] = test system: MDA-MB-231 breast cancer cells; assay: MTT cell proliferation assay, HGF-induced, MDA-MB-231; type: cell-based, human; conditions: 48 h
Procedure, shortened: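 MDA-MB-231 cells were seeded at 1×10⁴/well (6 wells/group) in RPMI-1640 with 10% FBS overnight. They were PBS-washed and treated for 48 h at 37°C in serum-free RPMI with 40 ng/mL HGF and 10 or 40 µM test compound, or DMSO vehicle. MTT 1 mg mL⁻¹ for 4 h, DMSO solubilisation, A570. Cell number came from a standard curve, and % survival was taken relative to DMSO wells.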

[2] = test system: BT-474 breast cancer cells; assay: MTT cell proliferation assay, HGF-induced, BT-474; type: cell-based, human; conditions: BT-474, various doses
Procedure, shortened: (§1)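 MDA-MB-468, MCF-7 or BT-474 cells were seeded at 1×10⁴/well (6 wells/group) in RPMI-1640 with 10% FBS and left overnight at 37°C, 5% CO₂. After a PBS wash they got serum-free RPMI with 40 ng/mL HGF plus test compound at various doses, or DMSO (≤0.1%), for 48 h. MTT (1 mg mL⁻¹) for 4 h, formazan dissolved in DMSO, A570. IC50 by non-linear regression.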

[3] = test system: MDA-MB-468 breast cancer cells; assay: MTT cell proliferation assay, HGF-induced, MDA-MB-468; type: cell-based, human; conditions: MDA-MB-468, various doses
Procedure, shortened: as §1

[4] = test system: MCF-7 breast cancer cells; assay: MTT cell proliferation assay, HGF-induced, MCF-7; type: cell-based, human; conditions: MCF-7, various doses
Procedure, shortened: as §1

MDA-MB-231 cells = assay: Wound-healing scratch assay; type: cell-based, human; conditions: read-out: IC50, HGF-induced cell migration; WHA, MDA-MB-231, 24 h, 40 ng/mL HGF
Procedure, shortened: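 Scratch wounds were made with a pipette tip in overnight confluent MDA-MB-231 monolayers, then rinsed with PBS and RPMI. Test compound at various doses in serum-free medium with 40 ng/mL HGF, in triplicate, for 24 h. Cells were fixed and Giemsa-stained, and wound width measured at 0 and 24 h. % migration calculated against DMSO-treated wells, with IC50 by non-linear regression. Oleocanthal 10 µM was the positive control.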

Chain of c-Met kinase (P08581 1078-1345 limits assumed): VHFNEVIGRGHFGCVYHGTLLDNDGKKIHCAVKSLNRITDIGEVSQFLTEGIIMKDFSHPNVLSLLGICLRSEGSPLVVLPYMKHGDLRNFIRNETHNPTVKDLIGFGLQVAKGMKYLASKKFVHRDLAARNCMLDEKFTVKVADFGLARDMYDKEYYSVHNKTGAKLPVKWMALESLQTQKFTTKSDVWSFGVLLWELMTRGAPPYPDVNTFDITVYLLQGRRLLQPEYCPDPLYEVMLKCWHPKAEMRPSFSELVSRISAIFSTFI

| Compound | % c-Met Inhibition using Cell-Free assay (5 µM dose) (c-Met kinase) [%] | % Survival Inhibition ([1]; 10 µM) | % Survival Inhibition ([1]; 40 µM) | HGF-induced proliferation [2] | HGF-induced proliferation [3] | HGF-induced proliferation [4] | IC50 (MDA-MB-231 cells) [µM] | IC50 (c-Met kinase) [µM] |
| --- | --- | --- | --- | --- | --- | --- | --- | --- |
| 6-O-α-L-(3″-O-trans-p-coumaroyl-4″-O-trans-caffeoyl)-rhamnopyrano-sylcatalpol [Compound 3] | 10.9 | 27% | 30% |  |  |  |  |  |
| C[C@@H]1O[C@@H](O[C@H]2[C@@H]3C=CO[C@@H](O[C@@H]4O[C@H](CO)[C@@H](O)[C@H](O)[C@H]4O)[C@@H]3[C@@]3(CO)O[C@@H]23)[C@H](O)[C@H](OC(=O)/C=C/c2ccc(O)cc2)[C@H]1OC(=O)/C=C/c1ccc(O)cc1 (relative stereo) [Compound 1, 6-O-α-L-(3″,4″-di-O-trans-p-coumaroyl) rhamnopyranosylcatalpol] | 0 |  | 26% |  |  |  |  |  |
| C[C@@H]1O[C@@H](OC(=O)/C=C/c2ccc(O)cc2)[C@H](OC(=O)/C=C/c2ccc(O)c(O)c2)[C@H](O)[C@H]1O (relative stereo) [Compound 9, 1-O-trans-p-coumaroyl-2-O-trans-caffeoyl-α-L-rhamnopyranose] |  | 50% and 51.3% | 80% and 79.3% | dose-dependent suppression | dose-dependent suppression | dose-dependent suppression | 0.98 | 2.5 |
| C[C@@H]1O[C@@H](OC(=O)/C=C/c2ccc(O)cc2)[C@H](O)[C@H](OC(=O)/C=C/c2ccc(O)c(O)c2)[C@H]1O (relative stereo) [Compound 10, 1-O-trans-p-coumaroyl-3-O-trans-caffeoyl-α-L-rhamnopyranose] | 38.8 | 28% and 28.2% | 49% and 49.2% |  |  |  | 8.1 | 12.7 |
| COc1ccc(C=CC(=O)OC2C(C)OC(OC3C4C=COC(OC5OC(CO)C(O)C(O)C5O)C4C4(CO)OC34)C(O)C2OC(=O)C=Cc2ccc(OC)cc2)cc1 [Compound 2, 6-O-α-L-(3″,4″-di-O-trans-p-methoxycinnamoyl)-rhamnopyranosylcatalpol] | 0 |  | 17% |  |  |  |  |  |
| COc1ccc(/C=C/C(=O)O[C@@H]2[C@@H](O)[C@@H](O)[C@H](O[C@H]3[C@@H]4C=CO[C@@H](O[C@@H]5O[C@H](CO)[C@@H](O)[C@H](O)[C@H]5O)[C@@H]4[C@@]4(CO)O[C@@H]34)O[C@H]2C)cc1 [Compound 8, 6-O-α-L-(4”-O-p-methoxycinnamoyl) rhamnopyranosylcatalpol] | 56.7 | 32% | 61% and 61.3% |  |  |  | 13.5 | 6.9 |
| premnoside B [Compound 6] | 0 | 10% | 13% |  |  |  |  |  |
| premnoside C [Compound 7] | 0 | 13% | 18% |  |  |  |  |  |
| premnoside E [Compound 4] | 0 |  | 7% |  |  |  |  |  |
| premnoside G [Compound 5] | 0 |  | 20% |  |  |  |  |  |
